Laboratory results published in ChEMBL document CHEMBL4406821, “Novel dual inhibitors targeting CDK4 and VEGFR2 synergistically suppressed cancer progression and angiogenesis” (Eur J Med Chem, 2019).
Activity calls are given as the source filed them. The rule behind the calls is not given here.

What was measured:
T47D = experiment: Induction of apoptosis in human T47D cells assessed as increase in early apoptotic cells at 20 to 40 nM incubated for 48 hrs by annexin V FITC and propidium iodide staining based flow cytometry; type: functional, cell-based
Summary of the method: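 Annexin V-FITC/PI double staining with flow-cytometric readout. MDA-MB-231, T-47D, SiHa and HeLa cells were treated with graded concentrations for 48 h. MDA-MB-231 and T-47D were grown in DMEM and SiHa in 1640 medium, each with 10% FBS and 1% penicillin/streptomycin at 37°C under 5% CO2. Early- and late-stage apoptotic fractions were scored.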

[1] = Toxicity in NOD/SCID BALB/c mouse xenografted with human SiHa cells assessed as toxic effects in lungs at 40 mg/kg, po administered for 48 hrs by hematoxylin and eosin staining method; type: organism-based; conditions: in vivo
[2] = MRT (0 to t) in Sprague-Dawley rat at 10 mg/kg at 10 mg/kg, po by HPLC-MS analysis; type: ADME, organism-based; conditions: in vivo
[3] = target: Aurora kinase C (Homo sapiens) (UniProt Q9UQB9); experiment: Inhibition of recombinant human Aurora-C (35 to end residues) at 1 uM using AKRRRLSSLRA as substrate incubated for 40 mins in presence of [gamma-33P]-ATP by scintillation counting method relative to control
Summary of the method: (§1)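 Kinase panel profiling at 1 μM performed by Eurofins KinaseProfiler; percent inhibition reported as mean of two independent experiments.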

[4] = target: Calcium/calmodulin-dependent protein kinase type 1 (Homo sapiens) (UniProt Q14012); experiment: Inhibition of recombinant human CAMKIalpha (2 to end residues) at 1 uM using […] as substrate incubated for 40 mins in presence of [gamma-33P]-ATP by scintillation counting method relative to control
Chain of Calcium/calmodulin-dependent protein kinase type 1 (Homo sapiens) (Q14012 whole entry, looked up): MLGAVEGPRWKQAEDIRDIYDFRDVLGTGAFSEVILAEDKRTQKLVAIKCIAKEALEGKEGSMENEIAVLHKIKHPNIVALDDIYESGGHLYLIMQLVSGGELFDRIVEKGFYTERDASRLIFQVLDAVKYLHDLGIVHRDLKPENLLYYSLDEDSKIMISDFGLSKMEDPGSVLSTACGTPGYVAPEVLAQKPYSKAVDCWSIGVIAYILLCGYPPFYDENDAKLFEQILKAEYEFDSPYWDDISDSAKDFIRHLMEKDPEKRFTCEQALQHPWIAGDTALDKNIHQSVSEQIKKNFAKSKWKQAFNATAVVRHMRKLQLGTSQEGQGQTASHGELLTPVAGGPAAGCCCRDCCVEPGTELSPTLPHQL
Summary of the method: (§2)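 Tested at a single 1 uM in an outsourced commercial kinase-profiling panel, read as percent inhibition. Each value is the mean of two independent experiments.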

[5] = target: Calcium/calmodulin-dependent protein kinase type 1G (Homo sapiens) (UniProt Q96NX5); experiment: Inhibition of recombinant full length human CAMKIgamma at 1 uM using KKLRRTLSFAEPG as substrate incubated for 40 mins in presence of [gamma-33P]-ATP by scintillation counting method relative to control; summary of the method: as §1
Chain of Calcium/calmodulin-dependent protein kinase type 1G (Homo sapiens) (Q96NX5 whole entry): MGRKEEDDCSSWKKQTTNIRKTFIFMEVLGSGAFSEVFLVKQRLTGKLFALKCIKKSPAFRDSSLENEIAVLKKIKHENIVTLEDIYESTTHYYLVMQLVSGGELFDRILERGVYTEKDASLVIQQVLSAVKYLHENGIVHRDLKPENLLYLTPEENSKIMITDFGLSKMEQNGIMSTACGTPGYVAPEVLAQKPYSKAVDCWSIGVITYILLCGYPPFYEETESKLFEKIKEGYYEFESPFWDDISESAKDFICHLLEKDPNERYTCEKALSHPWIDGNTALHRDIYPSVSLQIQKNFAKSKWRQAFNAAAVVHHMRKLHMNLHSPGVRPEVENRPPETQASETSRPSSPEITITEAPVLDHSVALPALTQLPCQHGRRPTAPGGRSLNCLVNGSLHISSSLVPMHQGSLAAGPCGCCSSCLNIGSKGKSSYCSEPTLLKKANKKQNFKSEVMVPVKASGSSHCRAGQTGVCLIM

[6] = target: Rhodopsin kinase GRK7 (Homo sapiens) (UniProt Q8WTQ7); experiment: Inhibition of recombinant human full length GRK7 at 1 uM using casein as substrate incubated for 40 mins in presence of [gamma-33P]-ATP by scintillation counting method relative to control
[7] = target: Dual specificity mitogen-activated protein kinase kinase 2 (Homo sapiens) (UniProt P36507); experiment: Inhibition of recombinant human full length MEK2 at 1 uM using MBP as substrate incubated for 40 mins in presence of [gamma-33P]-ATP by scintillation counting method relative to control
[8] = target: Serine/threonine-protein kinase MARK1 (Homo sapiens) (UniProt Q9P0L2); experiment: Inhibition of recombinant human MARK1 (2 to end residues) at 1 uM using KKKVSRSGLYRSPSMPENLNRPR as substrate incubated for 40 mins in presence of [gamma-33P]-ATP by scintillation counting method relative to control
Chain of Serine/threonine-protein kinase MARK1 (Homo sapiens) (Q9P0L2 whole entry, looked up): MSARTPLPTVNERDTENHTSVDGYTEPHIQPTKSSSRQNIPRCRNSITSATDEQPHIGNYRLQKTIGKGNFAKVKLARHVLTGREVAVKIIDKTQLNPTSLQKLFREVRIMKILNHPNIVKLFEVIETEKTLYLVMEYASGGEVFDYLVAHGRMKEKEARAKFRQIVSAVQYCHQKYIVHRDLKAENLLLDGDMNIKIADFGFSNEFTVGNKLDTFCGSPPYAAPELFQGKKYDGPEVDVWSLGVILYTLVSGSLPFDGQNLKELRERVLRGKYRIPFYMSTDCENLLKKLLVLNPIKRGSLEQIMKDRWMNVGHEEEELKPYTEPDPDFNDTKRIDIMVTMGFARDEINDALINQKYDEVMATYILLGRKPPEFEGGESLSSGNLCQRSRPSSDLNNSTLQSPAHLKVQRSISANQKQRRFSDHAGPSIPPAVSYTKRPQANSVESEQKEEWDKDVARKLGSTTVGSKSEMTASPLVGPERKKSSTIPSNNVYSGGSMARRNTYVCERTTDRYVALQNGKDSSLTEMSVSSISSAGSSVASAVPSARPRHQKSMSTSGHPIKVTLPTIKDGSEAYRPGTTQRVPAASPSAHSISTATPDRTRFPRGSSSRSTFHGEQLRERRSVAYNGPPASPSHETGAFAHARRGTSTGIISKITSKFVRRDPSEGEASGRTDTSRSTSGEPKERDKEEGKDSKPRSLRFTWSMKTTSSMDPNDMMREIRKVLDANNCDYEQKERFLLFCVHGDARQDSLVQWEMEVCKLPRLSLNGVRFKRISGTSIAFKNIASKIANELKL

[9] = target: Mitogen-activated protein kinase kinase kinase 2 (Homo sapiens) (UniProt Q9Y2U5); experiment: Inhibition of recombinant human full length MEKK2 at 1 uM using myelin basic protein as substrate incubated for 40 mins in presence of [gamma-33P]-ATP by scintillation counting method relative to control
[10] = system: Hepatocyte growth factor receptor (Homo sapiens), P08581 [D1246N]; experiment: Inhibition of recombinant human Met D1246N mutant (974 to end residues) at 1 uM using KKKGQEEEYVFIE as substrate incubated for 40 mins in presence of [gamma-33P]-ATP by scintillation counting method relative to control
Chain of Hepatocyte growth factor receptor (Homo sapiens), P08581 [D1246N] (P08581 with tags, fused parts or gaps D1246N): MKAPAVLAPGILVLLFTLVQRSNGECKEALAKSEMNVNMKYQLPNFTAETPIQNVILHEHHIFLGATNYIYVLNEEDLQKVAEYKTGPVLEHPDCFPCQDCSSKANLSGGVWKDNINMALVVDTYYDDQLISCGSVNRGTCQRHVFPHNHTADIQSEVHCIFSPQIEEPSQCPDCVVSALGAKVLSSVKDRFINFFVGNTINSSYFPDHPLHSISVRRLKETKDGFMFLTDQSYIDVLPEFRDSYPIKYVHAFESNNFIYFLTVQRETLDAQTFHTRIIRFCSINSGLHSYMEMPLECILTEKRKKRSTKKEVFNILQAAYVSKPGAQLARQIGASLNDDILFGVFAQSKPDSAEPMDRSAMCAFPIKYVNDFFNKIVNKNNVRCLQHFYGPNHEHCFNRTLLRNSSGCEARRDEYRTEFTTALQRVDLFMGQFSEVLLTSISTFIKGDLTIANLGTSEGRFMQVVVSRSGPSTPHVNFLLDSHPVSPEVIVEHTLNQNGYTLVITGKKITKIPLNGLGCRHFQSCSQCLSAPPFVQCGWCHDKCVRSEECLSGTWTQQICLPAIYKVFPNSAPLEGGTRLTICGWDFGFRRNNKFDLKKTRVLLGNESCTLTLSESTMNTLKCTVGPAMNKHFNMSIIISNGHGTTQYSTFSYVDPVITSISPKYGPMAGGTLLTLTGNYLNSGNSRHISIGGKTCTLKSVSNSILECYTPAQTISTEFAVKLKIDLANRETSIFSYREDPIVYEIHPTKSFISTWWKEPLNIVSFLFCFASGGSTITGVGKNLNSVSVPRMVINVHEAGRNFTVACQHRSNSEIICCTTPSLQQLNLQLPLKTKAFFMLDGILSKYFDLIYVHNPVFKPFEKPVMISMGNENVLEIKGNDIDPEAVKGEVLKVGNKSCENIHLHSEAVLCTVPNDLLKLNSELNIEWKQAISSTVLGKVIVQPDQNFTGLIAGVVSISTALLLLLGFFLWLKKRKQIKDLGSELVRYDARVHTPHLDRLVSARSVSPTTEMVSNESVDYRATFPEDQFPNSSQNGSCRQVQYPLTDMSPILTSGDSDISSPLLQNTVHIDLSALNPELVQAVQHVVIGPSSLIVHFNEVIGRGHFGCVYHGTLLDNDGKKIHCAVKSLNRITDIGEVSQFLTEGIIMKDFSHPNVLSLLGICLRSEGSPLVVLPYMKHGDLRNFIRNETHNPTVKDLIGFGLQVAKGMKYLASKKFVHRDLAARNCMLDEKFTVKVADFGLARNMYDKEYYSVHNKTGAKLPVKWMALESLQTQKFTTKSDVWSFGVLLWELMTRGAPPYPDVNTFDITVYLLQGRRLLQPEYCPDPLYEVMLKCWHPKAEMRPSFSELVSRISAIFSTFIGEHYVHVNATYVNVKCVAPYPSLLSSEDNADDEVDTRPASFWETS

[11] = target: Dual specificity mitogen-activated protein kinase kinase 7 (Homo sapiens) (UniProt O14733); experiment: Inhibition of recombinant human MKK7beta (2 to end residues) at 1 uM using unactive JNK1a1 as substrate incubated for 40 mins in presence of [gamma-33P]-ATP by scintillation counting method relative to control
Chain of Dual specificity mitogen-activated protein kinase kinase 7 (Homo sapiens) (O14733 whole entry): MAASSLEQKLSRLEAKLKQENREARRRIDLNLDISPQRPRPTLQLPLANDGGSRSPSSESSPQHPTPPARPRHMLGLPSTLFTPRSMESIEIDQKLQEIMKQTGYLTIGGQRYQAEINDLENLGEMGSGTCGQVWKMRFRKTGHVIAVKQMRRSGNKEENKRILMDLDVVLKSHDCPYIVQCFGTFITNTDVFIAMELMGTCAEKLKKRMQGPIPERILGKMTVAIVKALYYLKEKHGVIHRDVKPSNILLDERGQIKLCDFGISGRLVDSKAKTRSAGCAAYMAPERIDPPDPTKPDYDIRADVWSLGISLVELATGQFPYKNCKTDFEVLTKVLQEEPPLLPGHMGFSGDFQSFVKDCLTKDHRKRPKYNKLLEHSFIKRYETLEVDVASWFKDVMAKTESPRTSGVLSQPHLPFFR

[12] = target: Serine/threonine-protein kinase PAK 5 (Homo sapiens) (UniProt Q9P286); experiment: Inhibition of recombinant human PAK5 (425 to end residues) at 1 uM using RRRLSFAEPG as substrate incubated for 40 mins in presence of [gamma-33P]-ATP by scintillation counting method relative to control
Chain of Serine/threonine-protein kinase PAK 5 (Homo sapiens) (Q9P286 whole entry, looked up): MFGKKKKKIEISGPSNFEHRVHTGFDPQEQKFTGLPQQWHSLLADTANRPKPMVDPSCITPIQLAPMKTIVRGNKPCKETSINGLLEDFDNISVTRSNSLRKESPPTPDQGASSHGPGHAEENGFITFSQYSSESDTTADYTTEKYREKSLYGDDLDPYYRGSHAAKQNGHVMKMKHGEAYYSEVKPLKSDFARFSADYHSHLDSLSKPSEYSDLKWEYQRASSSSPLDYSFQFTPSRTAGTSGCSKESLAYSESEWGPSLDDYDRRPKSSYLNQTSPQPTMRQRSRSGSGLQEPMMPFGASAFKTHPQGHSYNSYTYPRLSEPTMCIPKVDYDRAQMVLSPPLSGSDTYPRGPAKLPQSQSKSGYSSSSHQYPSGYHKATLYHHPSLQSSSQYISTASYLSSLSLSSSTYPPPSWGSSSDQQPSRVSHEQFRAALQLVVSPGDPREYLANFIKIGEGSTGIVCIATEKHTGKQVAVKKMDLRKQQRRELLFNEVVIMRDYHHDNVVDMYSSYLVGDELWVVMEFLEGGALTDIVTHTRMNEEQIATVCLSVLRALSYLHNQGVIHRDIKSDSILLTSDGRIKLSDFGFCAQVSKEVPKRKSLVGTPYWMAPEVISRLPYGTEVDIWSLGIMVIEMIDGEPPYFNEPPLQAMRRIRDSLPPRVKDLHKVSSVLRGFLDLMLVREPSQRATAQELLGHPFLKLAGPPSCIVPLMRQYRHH

[13] = target: Protein kinase C eta type (Homo sapiens) (UniProt P24723); experiment: Inhibition of recombinant human full length PKCeta (2 to end residues) at 1 uM using ERMRPRKRQGSVRRRV as substrate incubated for 40 mins in presence of [gamma-33P]-ATP by scintillation counting method relative to control
[14] = target: Receptor-interacting serine/threonine-protein kinase 1 (Homo sapiens) (UniProt Q13546); experiment: Inhibition of recombinant human RIPK1 (8 to 322 residues) at 1 uM using myelin basic protein as substrate incubated for 40 mins in presence of [gamma-33P]-ATP by scintillation counting method relative to control
Chain of Receptor-interacting serine/threonine-protein kinase 1 (Homo sapiens) (Q13546 whole entry, the tested form may be a part): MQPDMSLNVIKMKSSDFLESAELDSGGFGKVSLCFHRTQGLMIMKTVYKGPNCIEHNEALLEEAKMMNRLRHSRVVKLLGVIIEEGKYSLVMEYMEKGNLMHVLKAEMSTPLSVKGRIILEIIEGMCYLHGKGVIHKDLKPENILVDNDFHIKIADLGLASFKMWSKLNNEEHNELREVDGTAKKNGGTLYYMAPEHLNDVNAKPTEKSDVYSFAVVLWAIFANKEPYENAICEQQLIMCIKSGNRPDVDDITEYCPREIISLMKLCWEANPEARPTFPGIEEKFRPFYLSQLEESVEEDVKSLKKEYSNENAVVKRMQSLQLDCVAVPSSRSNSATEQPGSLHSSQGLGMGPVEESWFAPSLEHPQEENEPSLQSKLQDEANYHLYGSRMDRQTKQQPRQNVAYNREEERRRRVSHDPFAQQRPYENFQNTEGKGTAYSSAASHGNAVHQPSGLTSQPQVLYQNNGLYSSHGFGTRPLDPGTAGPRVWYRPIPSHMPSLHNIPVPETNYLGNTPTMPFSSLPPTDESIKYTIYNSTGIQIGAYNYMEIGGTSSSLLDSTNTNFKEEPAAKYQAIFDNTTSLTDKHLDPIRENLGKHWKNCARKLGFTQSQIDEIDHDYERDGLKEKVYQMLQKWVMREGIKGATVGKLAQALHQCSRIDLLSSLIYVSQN

[15] = target: Ribosomal protein S6 kinase alpha-1 (Homo sapiens) (UniProt Q15418); experiment: Inhibition of recombinant human full length RSK1 at 1 uM using KKKNRTLSVA as substrate incubated for 40 mins in presence of [gamma-33P]-ATP by scintillation counting method relative to control; summary of the method: as §2
[16] = target: Serine/threonine-protein kinase PLK2 (Homo sapiens) (UniProt Q9NYY3); experiment: Inhibition of recombinant human SNK (65 to 409 residues) at 1 uM using casein as substrate incubated for 40 mins in presence of [gamma-33P]-ATP by scintillation counting method relative to control
[17] = target: Serine/threonine-protein kinase TBK1 (Homo sapiens) (UniProt Q9UHD2); experiment: Inhibition of recombinant human full length TBK1 at 1 uM using KRRRALS(p)VASLPGL as substrate incubated for 40 mins in presence of [gamma-33P]-ATP by scintillation counting method relative to control
[18] = target: Wee1-like protein kinase 2 (Homo sapiens) (UniProt P0C1S8); experiment: Inhibition of recombinant human full length WEE1B at 1 uM using LSNLYHQGKFLQTFCGSPLYRRR as substrate incubated for 40 mins in presence of [gamma-33P]-ATP by scintillation counting method relative to control
Summary of the method: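 Single-point inhibition at 1 uM measured in a commercial kinase profiling panel (KinaseProfiler); each value is the mean of two independent experiments.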

[19] = system: PI3-kinase p110-alpha/p85-alpha (Homo sapiens), P27986+P42336 [E542K]; experiment: Inhibition of recombinant human full length PI3K p110alpha/p85alpha E542K mutant at 1 uM using phosphatidylinositol 4,5-bisphosphate as substrate incubated for 40 mins in presence of [gamma-33P]-ATP by scintillation counting method relative to control; type: protein-complex assay
HeLa = experiment: Induction of apoptosis in human HeLa cells assessed as decrease in Bcl2 expression at 80 nM incubated for 48 hrs by Western blot analysis; type: functional, cell-based
Summary of the method: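 Cells were treated for 48 h, washed three times with PBS, and lysed in RIPA buffer. Immunoblots used anti-Rb, anti-phospho-Rb, anti-Ki67 and anti-Bcl-2 (each 1:1000), with β-actin as loading control.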

For `Cc1ccc(NC(=O)C2(C(=O)Nc3ccc(Nc4ncc(F)c(-c5cc(F)c6nc(C)n(C(C)C)c6c5)n4)cc3)CC2)cc1`, the Activity (T47D) was “Active”, the Activity [1] was “Non-Toxic” and the MRT last [2] was 4 h. It also gave an inhibition [3] of 9%, an inhibition [4] of 0% and an inhibition [5] of 5%. The inhibition [6] was 8%, the inhibition [7] was 14% and the inhibition [8] was 74%. For the same compound, the inhibition [9] was 79%, the inhibition [10] was 51% and the inhibition [11] was 13%. The inhibition [12] was 28%, the inhibition [13] was 17% and the inhibition [14] was 15%. For the same compound, the inhibition [15] was 0%, the inhibition [16] was 47% and the inhibition [17] was 9%. It also gave an inhibition [18] of 0% and an inhibition [19] of 5%.
In the case of `COc1cc2nccc(Oc3ccc(NC(=O)C4(C(=O)Nc5ccc(F)cc5)CC4)cc3)c2cc1OC` [CABOZANTINIB], the Activity (HeLa) is reported as “Active”.
